# The source made the active and inactive calls. No cut-off for these calls is given here.
# Key:
# [1] = Plasma concentration in Sprague-Dawley rat at 30 mg/kg, ip after 8 hrs; type: ADME, organism-based; parameters: dose 30 mg/kg, route intraperitoneal
# Outline: (§1)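 Rats given 30 mg/kg ip. Brain (µg/g) and plasma levels measured at 1 and 8 h after dosing.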
# [2] = Plasma clearance in Sprague-Dawley rat at 5 mg/kg, iv
# [3] = Concentration in Sprague-Dawley rat brain at 30 mg/kg, ip after 8 hrs; type: ADME, organism-based; parameters: dose 30 mg/kg, route intraperitoneal; settings: read-out: Ct; outline: as §1
# [4] = Inhibition of histamine receptor
# [5] = Inhibition of adrenergic receptor
# Rattus norvegicus [6] = experiment: AUC in Sprague-Dawley rat at 5 mg/kg, ip; type: ADME, organism-based, Plasma; parameters: dose 5 mg/kg, route intraperitoneal; settings: in vivo
# [7] = Plasma concentration in Sprague-Dawley rat at 5 mg/kg after 1 hr; type: ADME, organism-based; parameters: dose 5 mg/kg
# Outline: (§2)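 Rats dosed at 5 mg/kg: iv for AUC (µg·h/mL), clearance (L/h·kg) and Cmax (µg/mL); oral for bioavailability unless stated otherwise. Brain (µg/g) and plasma levels taken at 1 and 8 h. Mean of n = 3.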
# [8] = molecular target: T1, 5-hydroxytryptamine receptor 2C (Homo sapiens, UniProt P28335); experiment: Inhibition of 5HT2C receptor
# T1 sequence (P28335 whole entry): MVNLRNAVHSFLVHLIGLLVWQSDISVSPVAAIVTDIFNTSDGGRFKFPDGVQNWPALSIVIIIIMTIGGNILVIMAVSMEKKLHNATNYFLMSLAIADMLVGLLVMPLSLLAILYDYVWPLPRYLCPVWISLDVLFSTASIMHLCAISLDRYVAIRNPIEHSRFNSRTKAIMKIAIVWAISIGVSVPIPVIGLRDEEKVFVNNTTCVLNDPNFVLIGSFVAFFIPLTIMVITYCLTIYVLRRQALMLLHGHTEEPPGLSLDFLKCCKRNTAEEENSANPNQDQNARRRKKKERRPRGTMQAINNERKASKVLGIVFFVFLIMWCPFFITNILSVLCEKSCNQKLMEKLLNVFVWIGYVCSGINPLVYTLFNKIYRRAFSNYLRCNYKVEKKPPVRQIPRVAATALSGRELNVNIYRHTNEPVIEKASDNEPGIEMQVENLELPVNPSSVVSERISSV
# Rattus norvegicus [9] = experiment: Reduction in cumulative food intake in free-fed Sprague-Dawley rat at 10 mg/kg, ip after 1 hr; type: functional, organism-based; parameters: dose 10 mg/kg
# Outline: (§3)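 Single ip dose of 10 or 30 mg/kg to free-fed or 16 h (overnight) fasted Sprague-Dawley rats. Cumulative food intake recorded at 1 and 24 h after dosing. n = 10/group, mean ± SEM; ANOVA with post hoc Dunnett.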
# Rattus norvegicus [10] = experiment: Reduction in cumulative food intake in free-fed Sprague-Dawley rat at 10 mg/kg, ip after 24 hrs; type: functional, organism-based; parameters: dose 10 mg/kg; outline: as §3
# [11] = Concentration in Sprague-Dawley rat brain at 5 mg/kg after 1 hr; type: ADME, organism-based; parameters: dose 5 mg/kg; settings: read-out: Ct; outline: as §2
# Rattus norvegicus [12] = experiment: Reduction in cumulative food intake in free-fed Sprague-Dawley rat at 30 mg/kg, ip after 24 hrs; type: functional; parameters: scale not given: the % may be the effect or the level left; settings: route intraperitoneal; outline: as §3
# [13] = Oral bioavailability in Sprague-Dawley rat at 5 mg/kg; type: ADME, organism-based; settings: in vivo; outline: as §2
# Rattus norvegicus [14] = experiment: Reduction in cumulative food intake in fasted Sprague-Dawley rat at 30 mg/kg, ip after 24 hrs; type: functional; parameters: scale not given: the % may be the effect or the level left; settings: route intraperitoneal; outline: as §3
# [15] = Plasma concentration in Sprague-Dawley rat at 30 mg/kg, ip after 1 hr; type: ADME, organism-based; parameters: dose 30 mg/kg, route intraperitoneal; outline: as §1
# Rattus norvegicus [16] = experiment: AUC in Sprague-Dawley rat at 5 mg/kg, iv; type: ADME, organism-based, Plasma; parameters: dose 5 mg/kg, route intravenous; settings: in vivo; outline: as §2
# [17] = Cmax in Sprague-Dawley rat at 5 mg/kg, iv; type: ADME, organism-based; parameters: dose 5 mg/kg, route intravenous; settings: in vivo; outline: as §2
# [18] = Half life in Sprague-Dawley rat at 5 mg/kg, ip; type: ADME, organism-based; parameters: dose 5 mg/kg, route intraperitoneal; settings: in vivo
# [19] = Concentration in Sprague-Dawley rat brain at 30 mg/kg, ip after 1 hr; type: ADME, organism-based; parameters: dose 30 mg/kg, route intraperitoneal; settings: read-out: Ct; outline: as §1
# Rattus norvegicus [20] = experiment: Decrease in body weight in Sprague-Dawley rat at 30 mg/kg, ip after 24 hrs; type: functional, organism-based; parameters: dose 30 mg/kg
# Outline: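 Free-fed Sprague-Dawley rats given a single ip dose (10 or 30 mg/kg); body weight taken 24 h after dosing. n = 10/group, mean ± SEM; ANOVA with post hoc Dunnett.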
# Rattus norvegicus [21] = experiment: Reduction in cumulative food intake in fasted Sprague-Dawley rat at 10 mg/kg, ip after 24 hrs; type: functional, organism-based; parameters: dose 10 mg/kg; outline: as §3
# [22] = molecular target: T2, Growth hormone secretagogue receptor type 1 (Homo sapiens, UniProt Q92847); experiment: Antagonist activity at human GHS receptor by inhibition of ghrelin-induced intracellular calcium flux in CHOK cells; type: functional, cell-based
# T2 sequence (Q92847 whole entry): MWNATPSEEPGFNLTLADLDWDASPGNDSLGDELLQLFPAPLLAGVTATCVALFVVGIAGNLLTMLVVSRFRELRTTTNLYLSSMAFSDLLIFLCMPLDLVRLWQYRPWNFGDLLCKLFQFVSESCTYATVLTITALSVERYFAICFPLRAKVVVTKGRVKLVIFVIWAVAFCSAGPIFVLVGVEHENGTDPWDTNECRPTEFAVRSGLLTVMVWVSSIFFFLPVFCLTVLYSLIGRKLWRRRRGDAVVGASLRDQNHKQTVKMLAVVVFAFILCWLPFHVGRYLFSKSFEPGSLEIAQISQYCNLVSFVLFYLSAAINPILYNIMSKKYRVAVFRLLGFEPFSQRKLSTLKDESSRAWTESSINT
# Outline: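 CHO-K cells stably expressing human GHS-R, grown in Ultra-CHO medium with 1% dialyzed FCS and 400 µg/mL G418, plated to confluency overnight. Loaded with Fluo-4 AM plus probenecid for 1-3 h in the dark at RT, then washed. On FLIPR (ex 488/em 520 nm), compound added first and read 3 min, then ghrelin added and read another 3 min. Duplicate or triplicate wells; sigmoidal fit for IC50.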
# [23] = molecular target: T2, Growth hormone secretagogue receptor type 1; experiment: Displacement of [125I]ghrelin from human GHS receptor expressed in CHOK cells; type: cell-based
# Outline: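 Membranes from CHO-K cells expressing human ghrelin receptor, prepared by sonication and a 60000g spin. Filtered onto PEI-soaked GF/C, washed cold, scintillation counted; percent inhibition, sigmoidal fit for IC50.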
# Rattus norvegicus [24] = experiment: Bioavailability in Sprague-Dawley rat at 5 mg/kg, ip; type: ADME, organism-based; settings: in vivo
# Rattus norvegicus [25] = experiment: Reduction in cumulative food intake in free-fed Sprague-Dawley rat at 30 mg/kg, ip after 1 hr; type: functional, organism-based; parameters: dose 30 mg/kg; outline: as §3
# Dopamine receptor = experiment: Inhibition of dopaminergic receptor; type: protein assay
# [26] = Concentration in Sprague-Dawley rat brain at 5 mg/kg after 8 hrs; type: ADME, organism-based; parameters: dose 5 mg/kg; settings: read-out: Ct; outline: as §2
# [27] = Cmax in Sprague-Dawley rat at 5 mg/kg, ip; type: ADME, organism-based; parameters: dose 5 mg/kg, route intraperitoneal; settings: in vivo
# [28] = molecular target: Cannabinoid receptor 1 (Homo sapiens) (UniProt P21554); experiment: Inhibition of CB1 receptor at 10 uM
# Chain of Cannabinoid receptor 1 (Homo sapiens) (P21554 whole entry): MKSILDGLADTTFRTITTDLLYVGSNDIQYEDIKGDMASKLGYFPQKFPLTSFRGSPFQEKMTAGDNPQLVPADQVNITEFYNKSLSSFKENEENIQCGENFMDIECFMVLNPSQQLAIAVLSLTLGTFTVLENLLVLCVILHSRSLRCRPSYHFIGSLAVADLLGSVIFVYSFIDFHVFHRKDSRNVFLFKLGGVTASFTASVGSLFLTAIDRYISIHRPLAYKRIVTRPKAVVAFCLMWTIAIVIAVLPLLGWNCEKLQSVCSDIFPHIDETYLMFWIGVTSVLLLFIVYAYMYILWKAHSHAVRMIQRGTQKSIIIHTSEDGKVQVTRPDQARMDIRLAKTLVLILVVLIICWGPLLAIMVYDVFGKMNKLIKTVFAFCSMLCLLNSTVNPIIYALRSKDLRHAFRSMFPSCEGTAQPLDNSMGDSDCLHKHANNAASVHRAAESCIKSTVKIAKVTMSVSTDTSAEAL
# [29] = molecular target: Muscarinic acetylcholine receptor; experiment: Inhibition of muscarinic receptor; type: protein assay
# [30] = molecular target: Melanin-concentrating hormone receptor (Homo sapiens, UniProt Q969V1+Q99705); experiment: Activity against MCH receptor in an intracellular calcium flux assay; type: functional, cell-based
# [31] = molecular target: Nociceptin/orphanin FQ receptor, ORL1 (Homo sapiens) (UniProt P41146); experiment: Inhibition of opioid like-1 receptor
# Chain of Nociceptin/orphanin FQ receptor, ORL1 (Homo sapiens) (P41146 whole entry, looked up): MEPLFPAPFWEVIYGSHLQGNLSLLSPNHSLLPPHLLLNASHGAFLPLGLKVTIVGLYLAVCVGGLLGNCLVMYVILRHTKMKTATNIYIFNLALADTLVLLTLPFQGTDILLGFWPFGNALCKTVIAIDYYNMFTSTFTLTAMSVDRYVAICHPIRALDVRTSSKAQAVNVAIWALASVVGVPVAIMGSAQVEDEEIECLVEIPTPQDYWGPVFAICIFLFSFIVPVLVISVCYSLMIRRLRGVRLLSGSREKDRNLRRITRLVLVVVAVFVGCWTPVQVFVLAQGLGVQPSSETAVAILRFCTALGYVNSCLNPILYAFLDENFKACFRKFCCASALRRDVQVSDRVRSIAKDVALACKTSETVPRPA
# [32] = Plasma concentration in Sprague-Dawley rat at 5 mg/kg after 8 hrs; type: ADME, organism-based; parameters: dose 5 mg/kg; outline: as §2
smiles,measurement,setting,value
Nc1nc(N)c(-c2ccc(NCc3ccc(Cl)cc3)cc2)c(COCc2ccccc2)n1,concentration at 8 h,[1],190 ng/mL
same,clearance,[2],36.7 mL/min/kg
same,concentration at 8 h,[3],140 ng/g
same,IC50,[4],> 33 µM
same,IC50,[5],> 33 µM
same,AUC,Rattus norvegicus [6],1140 ng·h/mL
same,concentration at 1 h,[7],350 ng/mL
same,IC50,[8],> 33 µM
same,Activity,Rattus norvegicus [9],Dose-dependent effect
same,Activity,Rattus norvegicus [10],Dose-dependent effect
same,concentration at 1 h,[11],1070 ng/g
same,Activity,Rattus norvegicus [12],29%
same,bioavailability,[13],5.5%
same,Activity,Rattus norvegicus [14],24%
same,concentration at 1 h,[15],500 ng/mL
same,AUC,Rattus norvegicus [16],120 ng·h/mL
same,Cmax,[17],54 ng/mL
same,half-life,[18],3.9 h
same,concentration at 1 h,[19],330 ng/g
same,Activity,Rattus norvegicus [20],Active
same,Activity,Rattus norvegicus [21],Dose-dependent effect
same,IC50,[22],0.18 µM
same,IC50,[23],0.019 µM
same,F,Rattus norvegicus [24],68%
same,Activity,Rattus norvegicus [25],Dose-dependent effect
same,IC50,Dopamine receptor,> 33 µM
same,concentration at 8 h,[26],50 ng/g
same,Cmax,[27],260 ng/mL
same,inhibition,[28],-1%
same,IC50,[29],> 5.5 µM
same,IC50,[30],> 10 µM
same,IC50,[31],> 33 µM
same,concentration at 8 h,[32],30 ng/mL

# From ChEMBL document CHEMBL1146071, “2,4-diaminopyrimidine derivatives as potent growth hormone secretagogue receptor antagonists” (J Med Chem, 2006)
